Screens (PubChem BioAssay)
This is one part of a sample in which hits are shown more often than they occur.
V-ATPase pHluor – alters yeast V-ATPase proton transport | S. cerevisiae, pHLuorin cytosolic pH fluorescence | response, % at 10 µM | actives 0.37% (n = 350,000); in the data active = response mostly above about 7.3%, no sharp cut-off; inactive = mostly below about 5.4%; also: actives read high
Cl transport mod – KCC2 (human) Cl- transport modulation; actives 2.2% (n = 190,000); AID 1456; Q9H2X9; KCC2 cells, thallium flux FluoZin-2 fluorescence; B-score of Tl+ flux slope (higher = more flux/activation; lower = inhibition) at 10 µM;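 active = thallium flux slope and its plate-corrected score both differing from the plate sample mean at a set confidence after two filtering rounds, in either direction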;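 also: slope of fluorescence scaled to starting intensity during 10 to 20 s after thallium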
Dynein cargo inh – blocks dynein driven cargo transport along microtubules | 3617.4 mouse cells, GR-EGFP nuclear translocation imaging; test concentration mostly 20 µM; stimulated with dexamethasone, 1 µM; stronger effect = lower value | z-score, hits read low | actives 0.47% (n = 220,000) | AID 1381;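 active = plate z-score of nuclear minus cytoplasmic receptor signal below a set negative limit, without overly bright fluorescence or cell loss, cut at about -3.5 in these data, passing the limit was not always enough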;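 also: z-score of nuclear minus cytoplasmic ring GR-EGFP intensity difference per well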
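Medium: Induction medium lacking tetracycline, stripped serum | Probe or stimulus: 1.0 µM final dexamethasone stimulus | Schedule: 48 h induction, then 1 h compound, then 30 min agonist, 37 °C | Signal: Automated 10x imaging of fixed Hoechst-stained cells | Evaluation: Per-cell GR-EGFP intensity, nucleus versus surrounding cytoplasmic ring, well-averaged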
ABCB6 inh MLPCN – inhibitors of human ABC transporter ABCB6. AID 602162. K562-ABCB6 porphyrin accumulation, flow cytometry, 1 h; stronger effect = lower value. actives 0.19% (n = 360,000). fluorescence ratio to DMSO, % at 10 µM;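 active = fluorescence ratio to DMSO below 75%, the collection mean minus 3 SD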;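 also: signal is porphyrin accumulated inside mitochondria; 100% equals median channel fluorescence of DMSO control wells; lower ratio means ABCB6 inhibition with less porphyrin fluorescence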
Target sequence (Q9NP58 whole entry, looked up): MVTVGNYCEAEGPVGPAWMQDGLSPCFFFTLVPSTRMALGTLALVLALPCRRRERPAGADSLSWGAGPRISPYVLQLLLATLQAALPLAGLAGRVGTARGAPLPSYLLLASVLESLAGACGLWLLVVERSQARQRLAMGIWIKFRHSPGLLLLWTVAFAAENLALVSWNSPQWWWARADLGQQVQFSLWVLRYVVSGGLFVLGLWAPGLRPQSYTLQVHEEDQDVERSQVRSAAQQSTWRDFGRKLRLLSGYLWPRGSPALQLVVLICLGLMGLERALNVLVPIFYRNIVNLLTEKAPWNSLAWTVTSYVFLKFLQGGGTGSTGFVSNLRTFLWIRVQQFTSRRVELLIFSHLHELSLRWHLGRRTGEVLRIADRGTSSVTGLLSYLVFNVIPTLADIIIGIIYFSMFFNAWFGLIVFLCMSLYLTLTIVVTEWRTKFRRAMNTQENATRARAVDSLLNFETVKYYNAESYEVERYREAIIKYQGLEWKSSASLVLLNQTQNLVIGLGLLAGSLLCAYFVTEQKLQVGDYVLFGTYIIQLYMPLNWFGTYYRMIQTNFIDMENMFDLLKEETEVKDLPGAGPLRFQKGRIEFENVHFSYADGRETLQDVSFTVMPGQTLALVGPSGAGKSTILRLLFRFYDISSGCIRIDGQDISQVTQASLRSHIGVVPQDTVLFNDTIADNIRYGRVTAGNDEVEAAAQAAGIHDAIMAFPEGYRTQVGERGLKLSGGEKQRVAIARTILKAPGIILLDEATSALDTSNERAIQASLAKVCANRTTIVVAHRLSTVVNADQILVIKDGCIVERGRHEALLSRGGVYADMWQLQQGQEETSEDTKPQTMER
p-CIP stab down – lowers stability of the mouse p/CIP coactivator protein | actives 0.01% (n = 290,000) | F442A p/CIP-EGFP cells, EGFP fluorescence, 16 h | decrease of EGFP signal, % at 10 µM;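 active = EGFP signal decrease of at least 30% at 10 µM or well 3 SD below plate mean, unless failing retest; inactive = the rest, including hits failing retest or dose response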
ABCB6 blocker 1 – inhibitors of human ABC transporter ABCB6 | ratio response (% of DMSO), % at 10 µM | 700 tested, under 10 active | K562-ABCB6 porphyrin accumulation, flow cytometry, 1 h; stronger effect = lower value | shares compounds with ABCB6 inh MLPCN;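 active = repeat-averaged ratio response below 75% of DMSO, the collection mean minus 3 SD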;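 also: median porphyrin fluorescence at 575 nm with 488 nm excitation from mitochondria; lower ratio means less porphyrin signal so ABCB6 inhibition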
* = called active by the depositor; / = not tested or not shown.

SMILES	V-ATPase pHluor	Cl transport mod	Dynein cargo inh	ABCB6 inh MLPCN	p-CIP stab down	ABCB6 blocker 1
Cc1ccc(-c2cc(C(F)(F)F)c(C#N)c(SCCC#N)n2)o1	-1	-0.14	0.37	71*	0	103
CC(C)n1c(O)c(N=NC(=O)CNC(=O)Cc2ccc(Cl)cc2)c2ccccc21	2	/	/	108	0	/
O=C(Nc1cccc(Cl)c1)c1cc2c(=O)n3ccccc3nc2s1	-10	/	/	93	5	104
CCOC(=O)C(NC(=O)Nc1ccc(F)cc1)(OCC)C(F)(F)F (stereo not given)	-3	0.47	0.46	88	-4	/
CCN(CC)S(=O)(=O)c1cccc(-n2c(O)c(C=Nc3ccccc3C(=O)O)c3ccccc3c2=O)c1	1	-1.9	2.3	74*	-6	83
Cn1cccc1/C=N/n1c(-c2ccccc2)n[nH]c1=S	3	1.7	-1	115	-12	/
Cc1c(NC(C)c2cc(Cl)ccc2O)c(=O)n(-c2ccccc2)n1C (stereo not given)	-3	0.09	0.42	101	-11	/
CCCOc1ccc(C(CC(=O)O)NC(=O)c2ccc3c(c2)OCO3)cc1 (stereo not given)	-6	/	1.1	57*	9	101
Cc1cc(C)c(Cc2c(C)nc3c(C(=O)NCc4ccco4)cnn3c2C)c(C)c1	0	-1.3	-0.099	95	0	99
O=C(Nc1cccc2cccnc12)c1csc(COCCO)n1	/	/	/	95	/	/
CC(=O)CN1C(=O)NC(c2ccccc2)(c2ccccc2)C1=O	0	/	/	46*	11	104
O=C(Nc1ccccc1-c1nc2ccccc2s1)C1=COCCO1	3	-0.22	-0.085	93	-25	/
CC(C(=O)NCC1(c2ccccc2)CCOCC1)N1CCOCC1 (stereo not given)	2	0.22	-0.86	96	-1	/
C[C@@H]1CN([C@H](C)CO)C(=O)CCCn2nncc2CO[C@H]1CN(C)C(=O)Nc1cccc2ccccc12	2	/	/	100	/	/
CC1(C(=O)NS(=O)(=O)c2cccc(C#N)c2)CCN1C(=O)CCc1ccccc1 (stereo not given)	/	/	/	99	/	101
O=C(Cc1ccccc1)Nc1nccs1	2	/	/	97	-1	/
C=CCNC(=O)c1ccc(OC)cc1	-2	0.071	-0.76	99	2	/
COc1ccc2c(c1OC)C(=O)N(c1ccc3c(c1)CCC3)C2=O	-6	-0.024	0.1	63*	-12	98
COc1cc(NC(=O)Nc2nc(C(N)C3CCCCC3)cs2)cc(OC)c1OC (stereo not given)	/	/	/	100	/	/
Cc1ccccc1S(=O)(=O)NC(=O)C1(C)CCN1C(=O)Cc1cccs1 (stereo not given)	/	/	/	98	/	/
CCOC(=O)C1(C(F)(F)F)N=C(C(F)(F)F)Nc2ccc(F)cc21 (stereo not given)	1	0.24	0.31	59*	-17	103
CCOc1ccc(S(=O)(=O)N2CCN(C(=O)c3cc(S(=O)(=O)N4CCOCC4)ccc3C)CC2)cc1	-5	/	/	68*	/	103
CN(C)c1cccc(C(=O)Nc2cccc(F)c2)c1	1	-0.28	-0.78	93	-18	/
CC1(C(=O)Nc2ccc(F)c(Cl)c2)Cc2c(-c3ccc(C(N)=O)cc3)ccnc2O1 (stereo not given)	/	/	/	78	/	/
CCOC(=O)[C@]12CCCC=C1N(Cc1ccc(Cl)cc1Cl)C(=O)[C@H](CC(=O)NCCC(C)C)C2	/	/	/	92	/	/
SMILES	V-ATPase pHluor	Cl transport mod	Dynein cargo inh	ABCB6 inh MLPCN	p-CIP stab down	ABCB6 blocker 1
CCOCCCNC(=O)CCc1nnc2ccc(N3CCCCC3)nn12	-2	/	/	98	-2	100
O=C(CSc1nnc2c(Cl)cc(C(F)(F)F)cn12)N(Cc1ccccc1)Cc1ccccc1	-1	-1	-0.35	74*	-7	97
Cc1noc(C)c1C(=O)N1CCC1(C)C(=O)NS(=O)(=O)Cc1cccc(Cl)c1 (stereo not given)	/	/	/	104	/	/
Cc1cc(C)cc(C(=O)NCC(=O)OCC(=O)NC2CC2)c1	-3	/	/	97	/	/
Cc1onc(-c2ccccc2)c1C(=O)N/N=C/c1ccc([N+](=O)[O-])s1	-2	-0.61	-0.59	104	-12	/
COc1ccccc1Cn1nnc2c(=O)[nH]c(C3CCN(C(=O)c4ccc(C)cc4)CC3)nc21	-1	0.41	-1.1	112	-1	100
Cc1nc2c(C(=O)N3CCOCC3)cnn2c(C)c1Cc1ccc(Cl)cc1	5	-0.26	-0.76	89	-18	99
CC(C)(C)c1ccc(CC(=O)N2CCC2(C)C(=O)NS(=O)(=O)c2ccccc2C(F)(F)F)cc1 (stereo not given)	/	/	/	86	/	100
O=C(Nc1nnc(-c2ccccc2)o1)c1cc(Cl)sc1Cl	-1	60*	0.77	69*	-3	98
Cc1cccc(OCCSc2nc3ncnc(N)c3[nH]2)c1	-3	0.88	1.9	71*	8	102
O=C(C(=NNc1ccccc1)C(=S)Nc1ccccc1)c1ccccc1	/	/	/	99	/	/
O=C(O)CCCCCNc1nc2ncn(Cc3ccccc3)c2c(=O)[nH]1	6	/	0.48	57*	-19	100
Cn1c(-c2ccc([N+](=O)[O-])cc2)nc2ccccc21	2	0.056	0.78	90	6	/
CCN1C(=O)CSc2ccc(C(=O)NCc3ccco3)cc21	-5	0.27	-0.21	53*	3	101
Cc1ccc(S(=O)(=O)NCCN=C(CN2CCOCC2)NS(=O)(=O)c2ccc(C)cc2)cc1	-2	/	0.6	97	2	/
CC(=O)N1C(=O)C2(C(C#N)=C(N)Oc3c2c(C)nn3-c2ccccc2)c2ccccc21 (stereo not given)	-2	/	1.3	44*	-4	101
CCN(CC)CCC(c1ccc2c(c1)OCO2)c1c(O)cc(OC)cc1OC (stereo not given)	-1	0.57	0.32	96	-13	/
S=C(NCCc1ccc(Cl)cc1)NC1CCCCC1	0	/	/	96	12	/
O=C(O)c1ccccc1N=Cc1c(O)n(-c2nccs2)c(=O)c2ccccc12	-1	-1.8	0.32	95	-4	/
CCC(=O)Nc1ccc(N2CCN(C(=O)c3ccccc3C)CC2)cc1	3	-0.19	2.9	65*	9	98
Cc1cccc(S(=O)(=O)NC(=O)C2(C)CCN2C(=O)Cc2ccccc2)c1 (stereo not given)	/	/	/	99	/	102
